Test results: ChEMBL document CHEMBL3351244, “Structure based design of novel 6,5 heterobicyclic mitogen-activated protein kinase kinase (MEK) inhibitors leading to the discovery of imidazo[1,5-a] pyrazine G-479” (Bioorg Med Chem Lett, 2014)
Values after ≈ are worked out from the molar mass of the structure shown.

Experiments:
Cytochrome P450 3A4 [1] = target: T1, Cytochrome P450 3A4 (Homo sapiens, UniProt P08684); assay: Inhibition of CYP3A4 (unknown origin) using midazolam substrate; assay type: ADME
Cytochrome P450 2C19 = Cytochrome P450 2C19 (Homo sapiens, UniProt P33261); assay: Inhibition of CYP2C19 (unknown origin); assay type: ADME
[2] = Lipophilicity, logD of the compound at pH 7.4; assay type: physicochemical; conditions: buffer
Cytochrome P450 1A2 = target: T2, Cytochrome P450 1A2 (Homo sapiens, UniProt P05177); assay: Inhibition of CYP1A2 (unknown origin); assay type: ADME
T2 sequence (P05177 whole entry): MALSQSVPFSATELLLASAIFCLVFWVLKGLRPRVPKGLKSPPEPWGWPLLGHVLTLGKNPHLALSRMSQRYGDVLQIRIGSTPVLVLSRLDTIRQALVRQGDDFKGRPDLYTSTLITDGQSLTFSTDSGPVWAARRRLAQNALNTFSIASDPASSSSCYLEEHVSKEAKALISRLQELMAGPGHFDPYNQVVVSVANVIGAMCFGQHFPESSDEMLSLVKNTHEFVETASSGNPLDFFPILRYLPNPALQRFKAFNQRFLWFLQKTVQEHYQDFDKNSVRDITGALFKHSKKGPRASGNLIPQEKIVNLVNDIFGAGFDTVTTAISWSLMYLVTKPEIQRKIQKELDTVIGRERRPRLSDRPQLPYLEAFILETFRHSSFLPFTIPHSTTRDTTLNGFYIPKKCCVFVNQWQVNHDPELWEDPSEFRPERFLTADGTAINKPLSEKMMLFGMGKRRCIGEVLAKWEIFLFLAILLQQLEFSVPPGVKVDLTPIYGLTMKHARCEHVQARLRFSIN

Cytochrome P450 2C9 = Cytochrome P450 2C9 (Homo sapiens, UniProt P11712); assay: Inhibition of CYP2C9 (unknown origin); assay type: ADME
Cytochrome P450 3A4 [3] = target: T1, Cytochrome P450 3A4; assay: Inhibition of CYP3A4 (unknown origin) using testosterone substrate; assay type: ADME
[4] = Antiproliferative activity against human HCT116 cells assessed as inhibition of cell proliferation after 72 hrs; assay type: functional, cell-based; conditions: HCT-116, 72 h
Summary of the method: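 Cell proliferation measured after 72 h exposure in HCT116 and A375 cells; IC₅₀ reported.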

Cytochrome P450 2D6 = Cytochrome P450 2D6 (Homo sapiens, UniProt P10635); assay: Inhibition of CYP2D6 (unknown origin); assay type: ADME
[5] = target: Dual specificity mitogen-activated protein kinase kinase 1 (Homo sapiens, UniProt Q02750); assay: Inhibition of MEK1 (unknown origin) by HTRF assay
A-375 = assay: cells; conditions: Homo sapiens, A-375, 72 h
Rattus norvegicus [6] = assay: Dose normalized AUC in rat at 5 mg/kg, po; assay type: ADME, organism-based; set-up: dose 5 mg/kg, route oral; conditions: in vivo
[7] = Half life in rat at 1 mg/kg, iv or 5 mg/kg, po; assay type: ADME, organism-based; conditions: in vivo
Rattus norvegicus [8] = assay: Free clearance in rat at 1 mg/kg, iv or 5 mg/kg, po; assay type: ADME, organism-based; conditions: in vivo
[9] = Protein binding in rat plasma; assay type: ADME, cell-free; conditions: read-out: PPB (converted)
[10] = Total clearance in rat at 1 mg/kg, iv or 5 mg/kg, po; assay type: ADME, organism-based; conditions: in vivo
[11] = Thermodynamic solubility of the compound at pH 6.5; assay type: physicochemical; conditions: buffer, read-out: Therm_solubility
[12] = Hepatic clearance in dog liver microsomes; assay type: ADME, Canis lupus familiaris
Summary of the method: (§1)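 Compounds incubated with liver microsomes from human, rat, mouse, dog and cynomolgus monkey to assess comparative metabolic stability; clearance expressed in mL/min/kg, with stable/moderate/labile designations assigned by set ranges.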

[13] = Protein binding in human plasma; assay type: ADME, cell-free; conditions: read-out: PPB (converted)
[14] = Hepatic clearance in mouse liver microsomes; assay type: ADME; summary of the method: as §1
[15] = Protein binding in mouse plasma; assay type: ADME, cell-free; conditions: read-out: PPB (converted)
[16] = (§2) Permeability from basolateral to apical side in MDCK cells; assay type: ADME, cell-based, Canis lupus familiaris; conditions: dog, read-out: permeability
[17] = target: Voltage-gated inwardly rectifying potassium channel KCNH2 (Homo sapiens, UniProt Q12809); assay: Inhibition of human ERG by patch clamp assay
[18] = Volume of distribution at steady state in rat at 1 mg/kg, iv or 5 mg/kg, po; assay type: ADME, organism-based; conditions: in vivo, read-out: Vdss
[19] = Oral bioavailability in rat at 5 mg/kg; assay type: ADME, organism-based; conditions: in vivo
[20] = AUC in rat at 1 mg/kg, iv or 5 mg/kg, po; assay type: ADME, organism-based; conditions: plasma
[21] = (§3) Efflux ratio in MDCK cells; assay type: ADME, cell-based, Canis lupus familiaris; conditions: dog
Summary of the method: (§4)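 Efflux ratio derived as B–A permeability divided by A–B permeability across MDCK cell monolayers. Apparent permeabilities were measured in both directions and expressed in 10^-6 cm/s.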

[22] = (§5) Permeability from apical to basolateral side in MDCK cells; assay type: ADME, cell-based, Canis lupus familiaris; conditions: dog, read-out: permeability
[23] = Hepatic clearance in cynomolgus monkey liver microsomes; assay type: ADME, Macaca fascicularis; summary of the method: as §1
[24] = Hepatic clearance in human liver microsomes; assay type: ADME; summary of the method: as §1
[25] = Hepatic clearance in rat liver microsomes; assay type: ADME; summary of the method: as §1
[26] = Dissociation constant, pKa of the compound by Sirius based assay; assay type: physicochemical
MDCK [27] = assay: as §2; assay type: ADME, cell-based, Canis lupus familiaris; conditions: dog
MDCK [28] = assay: as §3; assay type: ADME, cell-based, Canis lupus familiaris; conditions: dog; summary of the method: as §4
MDCK [29] = assay: as §5; assay type: ADME, cell-based, Canis lupus familiaris; conditions: dog
Plasma [30] = assay: Drug metabolism rat plasma assessed as metabolite formation at 5 mg/kg, po; assay type: ADME, organism-based; set-up: dose 5 mg/kg, route oral; conditions: in vivo
Plasma [31] = assay: Stability in rat plasma at 5 mg/kg, po; assay type: ADME, organism-based; set-up: dose 5 mg/kg, route oral; conditions: in vivo

Sequence of Cytochrome P450 2D6 (P10635 whole entry): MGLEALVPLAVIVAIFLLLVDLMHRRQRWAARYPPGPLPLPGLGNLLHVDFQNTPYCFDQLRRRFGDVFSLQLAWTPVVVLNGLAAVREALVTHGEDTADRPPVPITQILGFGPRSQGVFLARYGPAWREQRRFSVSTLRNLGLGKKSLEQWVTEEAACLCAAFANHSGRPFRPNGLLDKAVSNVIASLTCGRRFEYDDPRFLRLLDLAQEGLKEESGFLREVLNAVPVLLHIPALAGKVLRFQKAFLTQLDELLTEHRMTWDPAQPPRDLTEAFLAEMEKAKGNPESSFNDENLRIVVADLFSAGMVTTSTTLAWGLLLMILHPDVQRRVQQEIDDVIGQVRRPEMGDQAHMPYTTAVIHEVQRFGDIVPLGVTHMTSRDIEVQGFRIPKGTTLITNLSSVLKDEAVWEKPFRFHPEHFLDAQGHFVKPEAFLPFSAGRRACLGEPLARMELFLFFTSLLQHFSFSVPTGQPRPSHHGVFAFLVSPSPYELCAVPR
Sequence of Voltage-gated inwardly rectifying potassium channel KCNH2 (Q12809 whole entry): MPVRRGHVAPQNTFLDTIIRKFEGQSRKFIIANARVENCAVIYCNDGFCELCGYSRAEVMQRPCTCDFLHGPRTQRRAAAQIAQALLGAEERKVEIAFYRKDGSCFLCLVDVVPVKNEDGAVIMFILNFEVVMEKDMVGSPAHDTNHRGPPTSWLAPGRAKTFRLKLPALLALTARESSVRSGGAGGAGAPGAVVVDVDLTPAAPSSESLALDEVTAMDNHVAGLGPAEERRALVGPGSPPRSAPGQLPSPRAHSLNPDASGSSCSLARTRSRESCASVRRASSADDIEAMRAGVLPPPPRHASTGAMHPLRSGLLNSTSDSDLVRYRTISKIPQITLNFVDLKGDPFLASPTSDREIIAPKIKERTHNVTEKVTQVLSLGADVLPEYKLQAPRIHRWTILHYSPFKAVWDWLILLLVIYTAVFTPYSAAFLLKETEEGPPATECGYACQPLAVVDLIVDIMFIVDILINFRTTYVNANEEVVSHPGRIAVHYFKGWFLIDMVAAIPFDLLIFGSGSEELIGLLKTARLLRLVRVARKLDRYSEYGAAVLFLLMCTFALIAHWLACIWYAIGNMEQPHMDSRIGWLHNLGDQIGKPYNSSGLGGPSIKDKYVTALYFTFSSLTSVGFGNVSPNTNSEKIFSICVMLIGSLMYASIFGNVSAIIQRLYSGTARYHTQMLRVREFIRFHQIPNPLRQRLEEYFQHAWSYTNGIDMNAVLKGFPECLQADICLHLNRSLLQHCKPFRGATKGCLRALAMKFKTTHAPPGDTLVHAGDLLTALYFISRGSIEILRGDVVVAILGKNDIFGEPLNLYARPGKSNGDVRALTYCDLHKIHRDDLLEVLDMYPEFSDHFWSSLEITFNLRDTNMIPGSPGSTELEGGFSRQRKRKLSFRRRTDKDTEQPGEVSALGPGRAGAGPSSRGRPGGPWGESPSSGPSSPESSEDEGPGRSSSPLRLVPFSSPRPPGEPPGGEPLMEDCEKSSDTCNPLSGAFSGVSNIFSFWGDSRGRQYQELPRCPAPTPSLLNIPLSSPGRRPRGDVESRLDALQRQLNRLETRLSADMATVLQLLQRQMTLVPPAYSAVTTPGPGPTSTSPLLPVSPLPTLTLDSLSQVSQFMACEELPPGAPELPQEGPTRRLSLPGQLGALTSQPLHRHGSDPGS
T1 sequence (P08684 whole entry): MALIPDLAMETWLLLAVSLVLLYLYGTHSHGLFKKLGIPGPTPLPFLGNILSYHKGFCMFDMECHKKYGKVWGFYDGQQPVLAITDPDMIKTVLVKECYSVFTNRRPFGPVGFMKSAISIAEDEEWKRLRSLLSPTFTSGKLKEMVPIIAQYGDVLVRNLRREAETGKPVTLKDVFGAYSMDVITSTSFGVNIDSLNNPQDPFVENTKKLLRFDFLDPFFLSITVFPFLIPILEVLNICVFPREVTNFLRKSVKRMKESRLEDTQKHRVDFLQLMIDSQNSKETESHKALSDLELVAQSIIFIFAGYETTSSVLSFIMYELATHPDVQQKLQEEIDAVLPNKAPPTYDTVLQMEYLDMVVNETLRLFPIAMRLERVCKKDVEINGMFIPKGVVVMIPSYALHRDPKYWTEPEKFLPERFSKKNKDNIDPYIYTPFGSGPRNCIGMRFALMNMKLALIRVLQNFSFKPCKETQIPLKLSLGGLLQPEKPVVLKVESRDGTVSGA
Sequence of Cytochrome P450 2C19 (P33261 whole entry): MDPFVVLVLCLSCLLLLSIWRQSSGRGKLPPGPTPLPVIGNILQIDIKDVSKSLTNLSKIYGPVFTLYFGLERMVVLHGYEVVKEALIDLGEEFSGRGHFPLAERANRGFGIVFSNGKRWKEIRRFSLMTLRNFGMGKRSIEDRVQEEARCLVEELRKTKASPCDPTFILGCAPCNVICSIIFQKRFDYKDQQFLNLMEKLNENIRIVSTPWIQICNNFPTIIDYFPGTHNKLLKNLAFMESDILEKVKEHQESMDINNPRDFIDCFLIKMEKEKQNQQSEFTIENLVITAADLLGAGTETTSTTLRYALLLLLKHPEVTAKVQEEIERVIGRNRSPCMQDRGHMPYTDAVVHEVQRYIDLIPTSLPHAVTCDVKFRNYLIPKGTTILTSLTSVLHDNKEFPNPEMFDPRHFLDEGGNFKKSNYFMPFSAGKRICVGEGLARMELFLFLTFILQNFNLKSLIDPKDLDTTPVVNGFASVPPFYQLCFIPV
Sequence of Cytochrome P450 2C9 (P11712 whole entry): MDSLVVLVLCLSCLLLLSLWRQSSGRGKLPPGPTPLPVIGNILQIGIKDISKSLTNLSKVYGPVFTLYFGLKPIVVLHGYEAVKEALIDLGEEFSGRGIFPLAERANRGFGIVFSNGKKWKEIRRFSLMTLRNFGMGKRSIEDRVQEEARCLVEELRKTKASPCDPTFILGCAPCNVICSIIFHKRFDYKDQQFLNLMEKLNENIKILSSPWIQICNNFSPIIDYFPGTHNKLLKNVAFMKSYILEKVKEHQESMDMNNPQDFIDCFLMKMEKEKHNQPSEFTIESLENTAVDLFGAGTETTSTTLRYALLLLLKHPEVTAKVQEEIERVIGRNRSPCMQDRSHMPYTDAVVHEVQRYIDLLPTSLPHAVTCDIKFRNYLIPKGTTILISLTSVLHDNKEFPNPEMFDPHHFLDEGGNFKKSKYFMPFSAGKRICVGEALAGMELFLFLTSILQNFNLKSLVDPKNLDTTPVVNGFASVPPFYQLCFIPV
Sequence of Dual specificity mitogen-activated protein kinase kinase 1 (Q02750 whole entry): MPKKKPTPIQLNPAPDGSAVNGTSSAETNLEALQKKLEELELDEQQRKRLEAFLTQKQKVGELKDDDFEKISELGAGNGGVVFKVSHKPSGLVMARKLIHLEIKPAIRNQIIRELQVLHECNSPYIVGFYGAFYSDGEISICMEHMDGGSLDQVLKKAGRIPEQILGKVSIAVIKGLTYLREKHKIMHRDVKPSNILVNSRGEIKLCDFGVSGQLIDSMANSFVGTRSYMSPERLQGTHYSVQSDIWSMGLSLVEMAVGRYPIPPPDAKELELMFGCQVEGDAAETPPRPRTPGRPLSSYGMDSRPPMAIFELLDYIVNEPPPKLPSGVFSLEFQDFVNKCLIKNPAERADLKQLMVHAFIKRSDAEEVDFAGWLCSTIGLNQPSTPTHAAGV

O=C(NOCCO)c1ccc2cnsc2c1Nc1ccc(I)cc1F
IC50 (Cytochrome P450 3A4 [1]): 9000 nM
IC50 (Cytochrome P450 2C19): 1800 nM
logD [2]: 3.1
IC50 (Cytochrome P450 1A2): > 10000 nM
IC50 (Cytochrome P450 2C9): 1300 nM
IC50 (Cytochrome P450 3A4 [3]): 9000 nM
EC50 [4]: 44 nM
IC50 (Cytochrome P450 2D6): > 10000 nM

O=C(NOCCO)c1oc2ccncc2c1Nc1ccc(I)cc1F
IC50 (Cytochrome P450 3A4 [1]): > 10000 nM
IC50 (Cytochrome P450 2C19): > 10000 nM
logD [2]: 3.1
IC50 (Cytochrome P450 1A2): > 10000 nM
IC50 (Cytochrome P450 2C9): > 10000 nM
IC50 (Cytochrome P450 3A4 [3]): > 10000 nM
IC50 [5]: 12 nM
EC50 (A-375): 25 nM
EC50 [4]: 120 nM
IC50 (Cytochrome P450 2D6): > 10000 nM

O=C(NOCCO)c1cc(F)c2cncn2c1Nc1ccc(I)cc1F
AUC/dose (Rattus norvegicus [6]): 41 µM·h
half-life [7]: 3.6 h
IC50 (Cytochrome P450 2C9): 1200 nM
CL free (Rattus norvegicus [8]): 55 mL/min/kg
fraction unbound [9]: 0.03
EC50 [4]: 140 nM
clearance [10]: 3.3 mL/min/kg

O=C(NOCCO)c1ccn2cncc2c1Nc1ccc(I)cc1F
IC50 (Cytochrome P450 3A4 [1]): > 10000 nM
solubility thermodynamic [11]: 110 µg/mL (≈ 241 µM)
CLhep predicted [12]: 23 mL/min/kg
IC50 (Cytochrome P450 2C19): 16000 nM
logD [2]: 2.1
IC50 (Cytochrome P450 1A2): > 10000 nM
AUC/dose (Rattus norvegicus [6]): 37 µM·h
half-life [7]: 0.9 h
IC50 (Cytochrome P450 2C9): 7300 nM
IC50 (Cytochrome P450 3A4 [3]): > 10000 nM
fraction unbound [13]: 0.015
CLhep predicted [14]: 75 mL/min/kg
fraction unbound [15]: 0.049
Papp B→A [16]: 14 ×10⁻⁶ cm/s
IC50 [17]: 2100 nM
Vd [18]: 0.46 L/kg
CL free (Rattus norvegicus [8]): 636 mL/min/kg
fraction unbound [9]: 0.022
bioavailability [19]: 37%
AUC [20]: 6 µM·h
efflux ratio [21]: 0.7
EC50 (A-375): 2 nM
EC50 [4]: 35 nM
IC50 (Cytochrome P450 2D6): > 10000 nM
Papp A→B [22]: 20.4 ×10⁻⁶ cm/s
CLhep predicted [23]: 38 mL/min/kg
CLhep predicted [24]: 15 mL/min/kg
CLhep predicted [25]: 40 mL/min/kg
clearance [10]: 14 mL/min/kg

O=C(NOCCO)c1ncc2cncn2c1Nc1ccc(I)cc1F
solubility thermodynamic [11]: 150 µg/mL (≈ 328 µM)
logD [2]: 2.1
AUC/dose (Rattus norvegicus [6]): 1.48 µM·h
fraction unbound [13]: 0.09
CLhep predicted [14]: 54 mL/min/kg
fraction unbound [15]: 0.11
Papp B→A [16]: 14 ×10⁻⁶ cm/s
IC50 [17]: 3300 nM
pKa [26]: 2.03
CL free (Rattus norvegicus [8]): 600 mL/min/kg
fraction unbound [9]: 0.08
bioavailability [19]: 38%
efflux ratio [21]: 0.7
EC50 (A-375): 8 nM
EC50 [4]: 120 nM
Papp A→B [22]: 19.7 ×10⁻⁶ cm/s
CLhep predicted [24]: 11 mL/min/kg
CLhep predicted [25]: 41 mL/min/kg
clearance [10]: 48 mL/min/kg

C[C@H](O)CONC(=O)c1ncc2cncn2c1Nc1ccc(I)cc1F
solubility thermodynamic [11]: 48 µg/mL (≈ 102 µM)
AUC/dose (Rattus norvegicus [6]): 0.61 µM·h
fraction unbound [13]: 0.1
CLhep predicted [14]: 56 mL/min/kg
fraction unbound [15]: 0.09
CL free (Rattus norvegicus [8]): 800 mL/min/kg
fraction unbound [9]: 0.055
bioavailability [19]: 15%
EC50 (A-375): 5 nM
EC50 [4]: 52 nM
CLhep predicted [24]: 10 mL/min/kg
CLhep predicted [25]: 44 mL/min/kg
clearance [10]: 44 mL/min/kg

C[C@H](CO)CONC(=O)c1ncc2cncn2c1Nc1ccc(I)cc1F
solubility thermodynamic [11]: 12 µg/mL (≈ 24.7 µM)
AUC/dose (Rattus norvegicus [6]): 9.2 µM·h
fraction unbound [13]: 0.14
CLhep predicted [14]: 29 mL/min/kg
fraction unbound [15]: 0.13
permeability (MDCK [27]): 8.7 ×10⁻⁶ cm/s
IC50 [17]: 14000 nM
CL free (Rattus norvegicus [8]): 92 mL/min/kg
fraction unbound [9]: 0.13
bioavailability [19]: 65%
Ratio (MDCK [28]): 1.3
EC50 (A-375): 7 nM
EC50 [4]: 107 nM
permeability (MDCK [29]): 7.9 ×10⁻⁶ cm/s
CLhep predicted [24]: 8 mL/min/kg
CLhep predicted [25]: 19 mL/min/kg
clearance [10]: 12 mL/min/kg

O=C(NOCCO)c1ccc2cncn2c1Nc1ccc(I)cc1F [GDC-0623]
IC50 (Cytochrome P450 3A4 [1]): > 10000 nM
solubility thermodynamic [11]: 41 µg/mL (≈ 89.9 µM)
CLhep predicted [12]: 12 mL/min/kg
IC50 (Cytochrome P450 2C19): > 10000 nM
logD [2]: 2.1
IC50 (Cytochrome P450 1A2): > 10000 nM
AUC/dose (Rattus norvegicus [6]): 20 µM·h
Drug metabolism (Plasma [30]): metabolite_detected
half-life [7]: 1.7 h
IC50 (Cytochrome P450 2C9): > 10000 nM
IC50 (Cytochrome P450 3A4 [3]): > 10000 nM
fraction unbound [13]: 0.005
CLhep predicted [14]: 64 mL/min/kg
fraction unbound [15]: 0.06
Papp B→A [16]: 16.5 ×10⁻⁶ cm/s
IC50 [17]: 4400 nM
pKa [26]: 4.3
Vd [18]: 0.5 L/kg
CL free (Rattus norvegicus [8]): 1320 mL/min/kg
fraction unbound [9]: 0.01
bioavailability [19]: 100%
efflux ratio [21]: 2.6
Stability (Plasma [31]): 82%
EC50 (A-375): 4 nM
EC50 [4]: 51 nM
IC50 (Cytochrome P450 2D6): > 10000 nM
Papp A→B [22]: 6.2 ×10⁻⁶ cm/s
CLhep predicted [23]: 30 mL/min/kg
CLhep predicted [24]: 14 mL/min/kg
CLhep predicted [25]: 38 mL/min/kg
clearance [10]: 13.2 mL/min/kg
